Laboratory results: ChEMBL document CHEMBL2029301, “Development of a series of 3-hydroxyquinolin-2(1H)-ones as selective inhibitors of HIV-1 reverse transcriptase associated RNase H activity” (Bioorg Med Chem Lett, 2012)
Calls of active or inactive are those of the source. No cut-off for these calls is given here.

Assays:
[1] = biological target: Human immunodeficiency virus type 1 integrase (Human immunodeficiency virus 1, UniProt Q7ZJM1); experiment: Inhibition of HIV1 integrase
Procedure, shortened: (§1)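 Mg-dependent HIV-1 integrase and RT RNA-dependent DNA polymerase activities measured in vitro, with compounds tested at concentrations up to 250 µM.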

[2] = biological target: Human immunodeficiency virus type 1 reverse transcriptase (Human immunodeficiency virus 1) (UniProt Q72547); experiment: Selectivity ratio of IC50 for HIV1 reverse transcriptase associated RNA dependent polymerase activity to IC50 for reverse transcriptase Rnase H activity
[3] = biological target: T1, Human immunodeficiency virus type 1 reverse transcriptase (Human immunodeficiency virus 1, UniProt Q72547); experiment: Inhibition of HIV1 reverse transcriptase associated RNA dependent polymerase activity; procedure, shortened: as §1
[4] = Cytotoxicity against human MT4 cells; assay type: cell-based
[5] = biological target: T1, Human immunodeficiency virus type 1 reverse transcriptase; experiment: Inhibition of HIV1 reverse transcriptase RNase H activity
[6] = tested on: Human immunodeficiency virus 1; experiment: Antiviral activity against HIV1 infected in MT4 cells assessed as inhibition of virus-induced cytopathic effect; assay type: functional, organism-based; settings: Human immunodeficiency virus 1, MT4
[7] = tested on: Human immunodeficiency virus 1; experiment: Selectivity ratio of IC50 for HIV1 integrase to IC50 for reverse transcriptase Rnase H activity
[8] = biological target: Human immunodeficiency virus type 1 reverse transcriptase (Human immunodeficiency virus 1) (UniProt Q72547); experiment: Inhibition of HIV1 reverse transcriptase RNase H activity assessed as remaining activity at 100 uM
Procedure, shortened: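 In vitro HIV-1 RT-associated RNase H activity measured with compound at 100 µM, expressed as percentage of remaining enzyme activity.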

[9] = tested on: Human immunodeficiency virus 1; experiment: Binding affinity to HIV1 Reverse transcriptase RNase H domain p15 assessed as intrinsic fluorescence quenching at 100 uM by fluorimetry
Procedure, shortened: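 Recombinant isolated HIV-1 RT RNase H domain (p15) excited at 290 nm to maximise the tryptophan signal. Ligand binding at the active site is read as quenching of intrinsic fluorescence. HTHI (2-hydroxy-1,2,3,4-tetrahydroisoquinoline-1,3-dione) serves as positive control.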

Sequence of Human immunodeficiency virus type 1 integrase (Q7ZJM1 whole entry): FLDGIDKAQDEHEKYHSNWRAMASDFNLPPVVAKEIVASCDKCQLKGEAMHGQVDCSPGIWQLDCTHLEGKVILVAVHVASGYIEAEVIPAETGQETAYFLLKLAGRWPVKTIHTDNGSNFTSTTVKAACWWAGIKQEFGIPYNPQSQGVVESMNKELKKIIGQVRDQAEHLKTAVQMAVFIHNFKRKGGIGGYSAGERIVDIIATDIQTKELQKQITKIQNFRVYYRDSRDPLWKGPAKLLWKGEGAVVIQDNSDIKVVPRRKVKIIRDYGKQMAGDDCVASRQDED

| Structure (SMILES) | IC50 [1] [µM] | Ratio IC50 [2] | IC50 [3] [µM] | CC50 [4] [µM] | IC50 [5] [µM] | EC50 [6] [µM] | Ratio IC50 [7] | Activity [8] [%] | Activity [9] |
| --- | --- | --- | --- | --- | --- | --- | --- | --- | --- |
| O=C(NCc1ccc(F)cc1)c1c(O)c(=O)[nH]c2ccc(Cl)cc12 | > 250 | > 14 | > 250 | 28 | 18 | > 28 | > 14 | – | – |
| O=C(NCc1ccc(F)cc1)c1c(O)c(=O)[nH]c2ccc(F)cc12 | > 250 | – | > 250 | 24 | 22 | > 24 | – | – | – |
| CCOC(=O)c1c(O)c(=O)[nH]c2ccc([N+](=O)[O-])cc12 | – | – | – | 118 | 64 | > 118 | – | – | – |
| O=C(O)c1c(O)c(=O)[nH]c2ccc([N+](=O)[O-])cc12 | – | – | – | > 250 | 97 | > 250 | – | – | – |
| COc1ccc(CNC(=O)c2c(O)c(=O)[nH]c3ccc(F)cc23)cc1 | > 250 | – | > 250 | 29 | 19 | > 29 | – | – | – |
| O=C(O)c1c(O)c(=O)[nH]c2ccc(F)cc12 | – | – | – | 250 | > 100 | > 250 | – | 100 | – |
| O=C(O)c1c(O)c(=O)[nH]c2c(F)cccc12 | – | – | – | > 250 | > 100 | > 250 | – | 88 | – |
| O=C(NCc1ccc(F)cc1)c1c(O)c(=O)[nH]c2c(F)cccc12 | – | – | – | 8 | 75 | > 6.8 | – | – | – |
| O=c1[nH]c2ccccc2cc1O | – | – | – | 115 | – | – | – | 97 | – |
| CCOC(=O)c1c(O)c(=O)[nH]c2ccc(Cl)cc12 | – | – | – | 117 | > 100 | > 117 | – | 100 | – |
| O=C(O)c1c(O)c(O)nc2ccccc12 | – | – | – | > 250 | 59 | > 250 | – | – | – |
| COc1ccc(CNC(=O)c2c(O)c(=O)[nH]c3c(F)cccc23)cc1 | – | – | – | 8 | 74 | > 8 | – | – | – |
| O=C(O)c1c(O)c(=O)[nH]c2ccc(Cl)cc12 | – | – | – | > 250 | > 100 | > 250 | – | 100 | – |
| CCOC(=O)c1c(O)c(=O)[nH]c2c(F)cccc12 | – | – | – | 238 | > 100 | > 238 | – | 100 | – |
| CCCCCCNC(=O)c1c(O)c(=O)[nH]c2c(F)cccc12 | – | – | – | 22 | 49 | > 22 | – | – | – |
| CCOC(=O)c1c(O)c(=O)[nH]c2ccc(F)cc12 | – | – | – | 134 | > 100 | > 134 | – | 100 | – |
| CCOC(=O)c1c(O)c(O)nc2ccccc12 | – | – | – | 210 | 16 | > 210 | – | – | – |
| O=C(NCc1ccc(F)cc1)c1c(O)c(=O)[nH]c2ccccc12 | > 250 | – | > 250 | 29 | 19 | > 29 | – | – | Active |
| CCOC(=O)c1c(O)c(=O)[nH]c2ccc(N)cc12 | – | – | – | 250 | > 100 | > 250 | – | 100 | – |
